Published values gathered from unrelated publications.
Read-out: microbial growth

The MIC of `CCCCCCCCCCCCCCSC[C@@H]1O[C@@H](O[C@@H]2[C@@H](O)[C@H](O[C@@H]3O[C@@H](CN)[C@H](O)[C@@H](O)[C@@H]3N)[C@@H](N)C[C@H]2N)[C@@H](O)[C@H](N)[C@H]1O` is reported as 0.5 to 1 µg/mL (Listeria monocytogenes; ATCC19115).
`O=C(CCCCCCCCCC[P+](c1ccccc1)(c1ccccc1)c1ccccc1)Nc1ccc(O)c(O)c1.[Br-]` has an MIC of > 32 µg/mL (Cryptococcus neoformans; broth dilution; ATCC208821; 24 h).
`O=C(O)c1cn(C2CC2)c2cc(N3CCNCC3)c(F)cc2c1=O` gave an MIC of ≤ 0.03 µg/mL (Proteus vulgaris; DSM2140).
`O=C(CCc1ccc(O)c(O)c1)NCCCCCCCC[P+](c1ccccc1)(c1ccccc1)c1ccccc1.[Br-]` has an MIC of > 32 µg/mL (Cryptococcus neoformans; broth dilution; ATCC208821; 24 h).
For `CO[C@@H](C(N)=O)[C@H](NC(=O)c1ccc(NC(=O)c2ccc(C#N)cc2)cc1)C(=O)Nc1ccc(C(=O)Nc2ccc(C(=O)Nc3ccc(C(=O)O)cc3)c(O)c2OC(C)C)cc1`, the MIC was 0.125 µg/mL (Proteus vulgaris; DSM2140).
With `CCCCCCC/C=C/C(=O)N1C(=O)/C(=C(\O)c2ccc(OCOCCOC)cc2)C(=O)C1CC(C)C` (stereo not drawn) the MIC was > 200 µg/mL (Proteus vulgaris; ATCC33420).
For `CC(C)Oc1c(NC(=O)c2ccc(NC(=O)[C@H](CC(N)=O)NC(=O)c3ccc(NC(=O)c4ccc(C#N)s4)cc3)cc2)ccc(C(=O)Nc2ccc(C(=O)O)cc2)c1O`, the MIC was 0.06 µg/mL (Proteus vulgaris; DSM2140).
`CCCCCCC/C=C/C(=O)N1C(=O)/C(=C(\O)c2ccc(O)cc2)C(=O)C1CC(C)C` (stereo not drawn) has an MIC of > 200 µg/mL (Proteus vulgaris; ATCC33420).
`CNC(=O)c1cc(Oc2ccc(NC(=O)Nc3ccc(Cl)c(C(F)(F)F)c3)cc2)ccn1` gave an MIC of 3 µM (Listeria monocytogenes).
`CCCCCCCCCCCCCCS(=O)(=O)C[C@@H]1O[C@@H](O[C@@H]2[C@@H](O)[C@H](O[C@@H]3O[C@@H](CN)[C@H](O)[C@@H](O)[C@@H]3N)[C@@H](N)C[C@H]2N)[C@@H](O)[C@H](N)[C@H]1O` gave an MIC of 2 to 4 µg/mL (Listeria monocytogenes; ATCC19115).
The MIC of `CCCCCCC/C=C/C(=O)N1CC(=O)/C(=C(\C)O)C1=O` is reported as > 200 µg/mL (Proteus vulgaris; ATCC33420).
`CC(C)Oc1c(NC(=O)c2ccc(NC(=O)c3ccc(NC(=O)[C@H](CC(N)=O)NC(=O)c4ccc(NC(=O)c5ccc(C#N)cn5)cc4)cc3)c(OC(C)C)c2O)ccc(C(=O)O)c1O` has an MIC of 1 µg/mL (Proteus vulgaris; DSM2140).
`O=C(CCCCCCCCCC[P+](c1ccccc1)(c1ccccc1)c1ccccc1)Nc1cc(O)c(O)c(O)c1.[Br-]` gave an MIC of 4 µg/mL (Cryptococcus neoformans; broth dilution; ATCC208821; 24 h).
For `CC(C)Oc1c(NC(=O)c2ccc(NC(=O)[C@H](CC(N)=O)NC(=O)c3ccc(NC(=O)c4ccc(C#N)cc4)cc3)cc2)ccc(C(=O)Nc2ccc(C(=O)O)cc2)c1O`, the MIC was 0.25 µg/mL (Proteus vulgaris; DSM2140).
With `C/C(O)=C1\C(=O)C(CC(C)C)N(C(=O)CCCCCc2ccccc2)C1=O` (stereo not drawn) the MIC was > 200 µg/mL (Proteus vulgaris; ATCC33420).
